Data reported in ChEMBL document CHEMBL4184239, “Therapeutic effects of isothiocyanate prodrugs on rheumatoid arthritis” (Bioorg Med Chem Lett, 2018).
Activity calls are given as the source filed them. No cut-off for these calls is given here.

Assays:
[1] = system: Rattus norvegicus; test: Anti-inflammatory activity in Wistar rat model of Freund's complete adjuvant-induced rheumatoid arthritis model assessed as reduction in paw swelling at 1 mg/kg, po dosed every day from day 16 after initial inflammation and measured after 10 days; assay type: functional, organism-based
Method in brief: (§1)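 Wistar rats with Freund's complete adjuvant-induced arthritis, 30 randomized into 5 groups; oral daily dosing from day 16 after initial inflammation, reference 1 mg/kg, test 10, 20, 40 mg/kg; paw swelling degree tracked over days; P < .05 vs model group.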

[2] = system: Rattus norvegicus; test: Anti-inflammatory activity in Wistar rat model of Freund's complete adjuvant-induced rheumatoid arthritis model assessed as reduction in paw swelling at 1 mg/kg, po dosed every day from day 16 after initial inflammation; assay type: functional, organism-based; method in brief: as §1
[3] = Half life in mouse plasma by HPLC method; assay type: ADME, cell-free
[4] = species: Danio rerio; test: Anti-inflammatory activity in EGFP transgenic Zebrafish model of neutrophil inflammation assessed as reduction in number of neutrophil migration at 5 ug/ml incubated for 3 hrs by stereofluorescence microscopy; assay type: functional, organism-based
Method in brief: (§2)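 72 h post-fertilization EGFP transgenic zebrafish, 24 larvae split into 4 groups (vehicle control, reference, two test articles); compound added to culture wells for 3 h; migrating neutrophils counted; P vs control by statistical comparison.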

[5] = Prodrug conversion in mouse plasma assessed as Tmax for formation of 1-isothiocyanato-4-(methylsulfinyl)butane measured after 24 hrs by HPLC method; assay type: ADME, cell-free
[6] = Stability in mouse plasma assessed as time duration for complete drug degradation by HPLC method; assay type: ADME, cell-free
[7] = Prodrug conversion in mouse plasma assessed as formation of 1-isothiocyanato-4-(methylsulfinyl)butane measured after 24 hrs by HPLC method; assay type: ADME, cell-free
[8] = Stability in HEPES buffer at pH 4.4 measured within 24 hrs by HPLC method; assay type: physicochemical; conditions: pH 4.4, 24 h
Method in brief: (§3)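 Prodrug incubated in HEPES buffer at pH 4.4 or pH 7.4; concentrations of prodrug and released isothiocyanate followed over time (up to 24 h and beyond) to build concentration–time curves.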

[9] = Prodrug conversion in mouse plasma assessed as Tmax for formation of 5-(4-isothiocyanatobutylthio)-1-phenyl-1H-tetrazole measured after 24 hrs by HPLC method; assay type: ADME, cell-free
[10] = system: Mus musculus; test: Toxicity in Kunming white mouse assessed as effect on body weight at 200 mg/kg, po dosed everyday for 5 weeks measured from day 30 onwards; assay type: organism-based; conditions: in vivo, 840 h
Method in brief: (§4)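 Mice were dosed orally once daily at 200 mg/kg for 5 weeks alongside an untreated control group. Survival and body weight were recorded over the dosing period and compared with controls.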

[11] = system: Rattus norvegicus; test: Toxicity in Wistar rat model of Freund's complete adjuvant-induced rheumatoid arthritis model assessed as increase in body weight at 10 mg/kg, po dosed every day from day 16 after initial inflammation (reference value: 84.6 g); assay type: organism-based; conditions: in vivo
[12] = system: Rattus norvegicus; test: Anti-inflammatory activity in Wistar rat model of Freund's complete adjuvant-induced rheumatoid arthritis model assessed as reduction in paw swelling at 10 to 20 mg/kg, po dosed every day from day 16 after initial inflammation and measured after 10 days; assay type: functional, organism-based; method in brief: as §1
[13] = system: Mus musculus; test: Toxicity in Kunming white mouse assessed as survival at 200 mg/kg, po dosed everyday for 5 weeks; assay type: organism-based; conditions: in vivo, 840 h; method in brief: as §4
[14] = species: Danio rerio; test: Anti-inflammatory activity in EGFP transgenic Zebrafish model of neutrophil inflammation assessed as reduction in number of neutrophil migration at 0.5 ug/ml incubated for 3 hrs by stereofluorescence microscopy; assay type: functional, organism-based; method in brief: as §2
[15] = system: Rattus norvegicus; test: Toxicity in Wistar rat model of Freund's complete adjuvant-induced rheumatoid arthritis model assessed as increase in body weight at 40 mg/kg, po dosed every day from day 16 after initial inflammation (reference value: 84.6 g); assay type: organism-based; conditions: in vivo
[16] = system: Rattus norvegicus; test: Anti-inflammatory activity in Wistar rat model of Freund's complete adjuvant-induced rheumatoid arthritis model assessed as reduction in paw swelling at 10 mg/kg, po dosed every day from day 16 after initial inflammation and measured after 10 days; assay type: functional, organism-based; method in brief: as §1
[17] = system: Rattus norvegicus; test: Toxicity in Wistar rat model of Freund's complete adjuvant-induced rheumatoid arthritis model assessed as increase in body weight at 20 mg/kg, po dosed every day from day 16 after initial inflammation (reference value: 84.6 g); assay type: organism-based; conditions: in vivo
[18] = system: Rattus norvegicus; test: Anti-inflammatory activity in Sprague-Dawley rat model of carrageenan-induced paw edema assessed as reduction in hind paw volume at 10 to 50 mg/kg, po dosed for 2 times at 6 hrs after carrageenan injection measured after 8 to 10 hrs; assay type: functional, organism-based; conditions: in the assay text read “at 2 and 6 hrs” for “at 6 hrs”
Method in brief: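 Sprague-Dawley rats, 30 randomized into 5 groups (6 per group); oral dosing twice, at 2 h and 6 h after finishing carrageenan injection into paw; reference 5 mg/kg, test 10, 20, 50 mg/kg; swelling followed over time (to 10 h); significance vs model group.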

[19] = Prodrug conversion in mouse plasma assessed as formation of 5-(4-isothiocyanatobutylthio)-1-phenyl-1H-tetrazole measured after 24 hrs by HPLC method; assay type: ADME, cell-free
[20] = system: Rattus norvegicus; test: Anti-inflammatory activity in Wistar rat model of Freund's complete adjuvant-induced rheumatoid arthritis model assessed as reduction in paw swelling at 10 to 40 mg/kg, po dosed every day from day 16 after initial inflammation; assay type: functional, organism-based; method in brief: as §1
[21] = species: Danio rerio; test: Potency index, ratio of dexamethasone to test compound anti-inflammatory activity in EGFP transgenic Zebrafish model of neutrophil inflammation assessed as reduction in number of neutrophil migration incubated for 3 hrs by stereofluorescence microscopy; assay type: functional
[22] = species: Danio rerio; test: Anti-inflammatory activity in EGFP transgenic Zebrafish model of neutrophil inflammation assessed as reduction in number of neutrophil migration at 30 ug/ml incubated for 3 hrs by stereofluorescence microscopy; assay type: functional, organism-based; method in brief: as §2
[23] = clinical; conditions: human, in vivo
[24] = in vivo; conditions: rat
[25] = Drug level in HEPES buffer at pH 7.4 treated with 2-(2-(2-(dimethylamino)ethoxy)ethoxy)ethyl 4-(1-phenyl-1H-tetrazol-5-ylthio)butylcarbamodithioate assessed as active compound formation measured during 2 to 30 hrs by HPLC method; assay type: physicochemical; method in brief: as §3
[26] = Drug level in mouse plasma treated with 2-(2-(2-(dimethylamino)ethoxy)ethoxy)ethyl 4-(1-phenyl-1H-tetrazol-5-ylthio)butylcarbamodithioate assessed as active compound formation measured after 24 hrs by HPLC method; assay type: ADME, cell-free
[27] = Drug level in HEPES buffer at pH 7.4 treated with 2-(2-(2-(dimethylamino)ethoxy)ethoxy)ethyl 4-(1-phenyl-1H-tetrazol-5-ylthio)butylcarbamodithioate assessed as active compound formation measured at 2 hrs by HPLC method; assay type: physicochemical; conditions: pH 7.4, 2 h; method in brief: as §3

For `CN(Cc1cnc2nc(N)nc(N)c2n1)c1ccc(C(=O)N[C@@H](CCC(=O)O)C(=O)O)cc1`, the Activity [1] was “Active” and the Activity [2] was “Active”.
In the case of `CN(C)CCOCCOCCSC(=S)NCCCC[S+](C)[O-]` (stereo not given), the half-life [3] is reported as 6 h, the Activity [4] is reported as “Active” and the Tmax [5] is reported as 2 h. The Time [6] was 24 h, the Drug metabolism [7] was “Metabolite_Detected” and the Stability [8] was “Stable”.
For `CN(C)CCOCCOCCSC(=S)NCCCCSc1nnnn1-c1ccccc1`, the Tmax [9] was 2 h, the Activity [10] was “Non-Toxic” and the half-life [3] was 6 h. For the same compound, the Activity [11] was 80.8 g, the Activity [12] was “Active” and the Activity [13] was “Non-Toxic”. The Activity [14] was “Active”, the Activity [15] was 58.2 g and the Activity [16] was “Active”. The Activity [17] was 70.8 g, the Time [6] was 10 h and the Activity [18] was “Active”. For the same compound, the Drug metabolism [19] was “Metabolite_Detected”, the Activity [20] was “Active” and the Ratio [21] was 300. For the same compound, the Stability [8] was “Stable”.
For `C[C@@H]1C[C@H]2[C@@H]3CCC4=CC(=O)C=C[C@]4(C)[C@@]3(F)[C@@H](O)C[C@]2(C)[C@@]1(O)C(=O)CO`, the Activity [22] was “Active”.
Work on `C[S+]([O-])CCCCN=C=S` (stereo not given) [SULFORAPHANE] yielded a half-life [23] of 1.77 h and a half-life [24] of 2.2 h.
With `S=C=NCCCCSc1nnnn1-c1ccccc1` the Drug uptake [25] was “Active”, the Drug uptake [26] was “Active” and the Drug uptake [27] was “Active”.
